Active and inactive are the calls of the source. The rule behind the calls is not given here.
Experiments:
[1] = test system: MDA-MB-231; test: Cell cycle arrest in human MDA-MB-231 cells assessed as accumulation at G2/M phase at 9 uM measured after 48 hrs by propidium iodide staining based flow cytometry (reference value: 15.46 %); type: functional
[2] = test system: MCF7; test: Induction of G2/M phase cell cycle arrest in human MCF7 cells assessed as upregulation of p-cdc25c protein expression at 4 uM measured after 48 hrs in presence of cdc25c inhibitor, NSC663284 by western blot analysis; type: functional, cell-based
Procedure, shortened: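 Four groups (untreated, test compound, 0.3 NSC663284, combination) treated 48 h before protein extraction. Lysates resolved by SDS-PAGE (5–15%) and blotted to nitrocellulose. Blocked 2 h in 5% milk/PBS-0.1% Tween 20, primary antibody overnight at 4 °C, biotinylated secondary 1 h. Detected on X-ray film and quantified by densitometry.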

[3] = test system: MDA-MB-231; test: Induction of G2/M phase cell cycle arrest in human MDA-MB-231 cells assessed as downregulation of p-cdc2 protein expression at 9 uM measured after 48 hrs in presence of cdc25c inhibitor, NSC663284 by western blot analysis; type: functional, cell-based
[4] = test system: MCF7; test: Inhibition of colony formation in human MCF7 cells incubated for 24 hrs followed by medium removal and measured after 7 days by crystal violet staining based assay; type: functional, cell-based; settings: dose 1-4 µM
Procedure, shortened: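 Cells seeded at 1 × 10³ per well in six-well plates and left overnight. Compound (DMSO solution) given in fresh medium for 24 h, then medium removed and plates grown another 7 days. Colonies washed with PBS, fixed in 4% paraformaldehyde 30 min, stained with 0.1% crystal violet 30 min, photographed and counted.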

[5] = test system: MCF7; test: Cell cycle arrest in human MCF7 cells assessed as accumulation at G2/M phase at 1 uM measured after 48 hrs by propidium iodide staining based flow cytometry (reference value: 0.01 %); type: functional
[6] = test system: MDA-MB-231; test: Induction of apoptosis in human MDA-MB-231 cells assessed as late apoptotic cells at 9 uM measured after 48 hrs by Annexin V-FITC/propidium iodide staining based flow cytometric analysis (reference value: 0.3 %); type: functional
[7] = test system: MCF7; test: Induction of apoptosis in human MCF7 cells assessed as increase in cleaved caspase 7 protein expression at 4 uM measured after 48 hrs in presence of cdc25c inhibitor, NSC663284 by western blot analysis; type: functional, cell-based
Procedure, shortened: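 Four arms per cell line: untreated, test compound, 0.3 µM NSC663284 alone, and combination. Proteins harvested after 48 h and resolved by SDS-PAGE on 5–15% gels, transferred to nitrocellulose. Blocked 2 h in milk/PBS-Tween, primary antibodies overnight at 4 °C, biotin-conjugated secondary. Read on X-ray film with densitometry.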

[8] = test system: MCF7; test: Induction of DNA damage in human MCF7 cells assessed as increase in ATM protein expression at 1 to 4 uM measured after 48 hrs by western blot analysis; type: functional, cell-based; settings: dose 1-4 µM
Procedure, shortened: (§1)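 Cells exposed to graded concentrations for 48 h, then proteins extracted. Run on SDS-PAGE (5–15% gels) and transferred to nitrocellulose. Blocked 2 h in 5% nonfat milk in PBS/0.1% Tween 20, primary antibody overnight at 4 °C, biotin-conjugated secondary 1 h. Visualized on X-ray film with densitometric quantitation; three independent experiments.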

[9] = test system: MDA-MB-231; test: Induction of G2/M phase cell cycle arrest in human MDA-MB-231 cells assessed as decrease in cyclinB1 protein expression at 3 to 9 uM measured after 48 hrs by western blot analysis; type: functional, cell-based; settings: dose 3-9 µM; procedure, shortened: as §1
[10] = test system: MDA-MB-231; test: Induction of mitochondrial membrane potential loss in human MDA-MB-231 cells assessed as green fluorescence intensity at 6 uM measured after 48 hrs by JC1 staining-based flow cytometry analysis (reference value: 0.8 %); type: functional
[11] = test system: MCF7; test: Cell cycle arrest in human MCF7 cells assessed as accumulation at G1 phase at 1 uM measured after 48 hrs by propidium iodide staining based flow cytometry (reference value: 70.09 %); type: functional
[12] = test system: MCF7; test: Induction of apoptosis in human MCF7 cells assessed as late apoptotic cells at 4 uM measured after 48 hrs in presence of cdc25c inhibitor, NSC663284 by AnnexinV-FITC/PI staining based flow cytometry (reference value: 4.9%); type: functional
[13] = test system: HeLa; test: Anticancer activity against human HeLa cells assessed as inhibition of cell growth measured after 72 hrs by MTT assay; type: functional, cell-based
Procedure, shortened: (§2)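 Cells seeded at 3000 exponentially growing cells/well and incubated 12 h at 37 °C. Medium then replaced with fresh medium containing graded compound concentrations for 72 h; 5-FU positive control. MTT (5 mg/mL solution) added for 4 h, formazan dissolved in DMSO, absorbance read at 570 nm (reference 630 nm). Relative percentage inhibition of viable cells calculated; IC50 reported as mean ± standard deviation.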

[14] = test system: PC-3; test: Antiproliferative activity against human PC-3 cells assessed as cell growth inhibition measured after 72 hrs by MTT assay; type: functional, cell-based; settings: PC-3, 72 h; procedure, shortened: as §2
[15] = test system: MDA-MB-231; test: Potency index, ratio of 5-FU IC50 to test compound IC50 for anticancer activity against human MDA-MB-231 cells measured after 72 hrs by MTT assay; type: functional
Procedure, shortened: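 MTT assay: 3000 exponentially growing cells per well, 12 h at 37 °C. Medium replaced with compound at a range of concentrations for 72 h. MTT (5 mg/mL stock) added for 4 h, formazan dissolved in DMSO. Absorbance read at 570 nm (reference 630 nm); percent inhibition gives IC50. Index is 5-FU IC50 divided by test-compound IC50.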

[16] = test system: MDA-MB-231; test: Induction of apoptosis in human MDA-MB-231 cells assessed as increase in cleaved caspase 7 protein expression at 3 to 9 uM measured after 48 hrs by western blot analysis; type: functional, cell-based; settings: dose 3-9 µM
Procedure, shortened: (§3)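 MCF-7 and MDA-MB-231 breast cancer cells treated 48 h with a concentration series, then lysed for protein. SDS-PAGE on 5–15% gels, transfer to nitrocellulose. Blocked 2 h in 5% nonfat milk/PBS-0.1% Tween 20, primary antibodies overnight at 4 °C, biotin-conjugated secondary 1 h. X-ray film detection with densitometric quantification.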

[17] = test system: MCF7; test: Induction of apoptosis in human MCF7 cells assessed as increase in Bax to Bcl2 ratio at 1 to 4 uM measured after 48 hrs by western blot analysis; type: functional, cell-based; settings: dose 1-4 µM; procedure, shortened: as §3
[18] = test system: MDA-MB-231; test: Induction of G2/M phase cell cycle arrest in human MDA-MB-231 cells assessed as decrease in p-cdc2 protein expression at 3 to 9 uM measured after 48 hrs by western blot analysis; type: functional, cell-based; settings: dose 3-9 µM; procedure, shortened: as §1
[19] = test system: MCF7; test: Induction of apoptosis in human MCF7 cells assessed as increase in Bad protein expression at 1 to 4 uM measured after 48 hrs by western blot analysis; type: functional, cell-based; settings: dose 1-4 µM; procedure, shortened: as §3
[20] = test system: MCF7; test: Induction of apoptosis in human MCF7 cells assessed as early apoptotic cells at 1 uM measured after 48 hrs by Annexin V-FITC/propidium iodide staining based flow cytometric analysis (reference value: 3 %); type: functional
[21] = test system: SW-620; test: Antiproliferative activity against human SW-620 cells assessed as cell growth inhibition measured after 72 hrs by MTT assay; type: functional, cell-based; settings: SW-620, 72 h; procedure, shortened: as §2
[22] = test system: MCF7; test: Induction of apoptosis in human MCF7 cells assessed as increase in cleaved PARP protein expression at 1 to 4 uM measured after 48 hrs by western blot analysis; type: functional, cell-based; settings: dose 1-4 µM; procedure, shortened: as §3
[23] = test system: MDA-MB-231; test: Cell cycle arrest in human MDA-MB-231 cells assessed as accumulation at S phase at 3 uM measured after 48 hrs by propidium iodide staining based flow cytometry (reference value: 35.54 %); type: functional

C[C@H]1O[C@@H](n2cnc3c(N)nc(F)nc32)[C@H](O)[C@H]1OCP(=O)([O-])[O-].[Na+].[Na+]
Activity [1]: 31.49% | Activity [2]: inactive | Activity [3]: inactive | inhibition [4]: Dose-Dependent Effect | Activity [5]: 16.26% | Activity [6]: 16% | Activity [7]: inactive | Activity [8]: Active | Activity [9]: Active | Activity [10]: 36.2% | Activity [11]: 63.54% | Activity [12]: 5.2% | IC50 [13]: 6.2 µM | IC50 [14]: 2.21 µM | Ratio IC50 [15]: 47 | Activity [16]: Active | Activity [17]: Active | Activity [18]: Active | Activity [19]: Active | Activity [20]: 15.5% | IC50 [21]: 6.62 µM | Activity [22]: Active | Activity [23]: 34.82%
